Series [1] relates to A549. Briefly: Antiproliferative activity against human A549 cells by MTT assay. In kind it is functional, cell-based. A digest of the protocol: (§1)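 Cells from NCCS were grown in DMEM with 10% FBS and antibiotics at 37 °C under 5% CO₂. They were seeded at 8000 cells/well after trypan blue counting. Compounds were made up as 100 mM DMSO stocks and diluted in serum-free DMEM. MTT was added and cells were held 4 h at room temperature in the dark. Formazan was dissolved in DMSO and read at 570 nm. Values are averages of three independent experiments, each run in triplicate.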
In general terms: Tetrazolium dyes change colour on reduction, which living cells bring about.

Series [2] is described as follows: Antiproliferative activity against human H460 cells by MTT assay. In kind it is functional, cell-based. Conditions: NCI-H460. A digest of the protocol: as §1
Series [3] has as its system HepG2. Briefly: Antiproliferative activity against human HepG2 cells by MTT assay. In kind it is functional, cell-based. A digest of the protocol: as §1
For series [4], the system named is PBMC. The experiment in a line: Cytotoxic activity against human PBMC by MTT assay. It counts as cell-based. A digest of the protocol: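 Human peripheral blood mononuclear cells served as the normal control in an MTT read-out. Formazan was formed over 4 h at room temperature in the dark, dissolved in DMSO and read at 570 nm. Results are mean SD of three independent experiments.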

In series [5] the target is T1, DNA topoisomerase 2-alpha (Homo sapiens, UniProt P11388). Briefly: Inhibition of human topoisomerase-2 alpha assessed as reduction in enzyme-mediated kinetoplast DNA decatenation at 100 uM incubated for 30 mins by ethidium bromide staining based agarose gel electrophoresis method. In a few lines: (§2)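 Reactions with 2–4 units purified human topoisomerase II and 150 ng kDNA were set up on ice. Buffer was Tris-HCl pH 8 with NaCl, MgCl₂, DTT, BSA and ATP, and drug was 100 µM. Incubation was 30 min at 37 °C, then SDS and proteinase K for 15 min. Products were resolved on 1% agarose with ethidium bromide, visualized under UV and quantified.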

Series [6] deals with HepG2. Briefly: Induction of ROS generation in human HepG2 cells at 1 to 25 uM incubated for 24 hrs by DHE staining based assay. In kind it is functional, cell-based. In a few lines:
(§3)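 Cells were seeded in DMEM/10% FBS at 8000 per well and treated for 24 h. They were washed with PBS, stained with DHE for 30 min at 37 °C and washed with ice-cold PBS. Fluorescence OD was then read on a microplate reader.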

For series [7], the system named is NCI-H460. The experiment in a line: Induction of mitochondrial membrane depolarization in human H460 cells at 1 to 25 uM incubated for 24 hrs by JC1 staining based assay. It counts as functional, cell-based. A digest of the protocol: (§4)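 Cells were seeded at 8000 per well and treated for 24 h. JC-1 dye was added directly to the medium for 30 min at 37 °C, then excess dye was washed off with PBS. Membrane potential was read as the OD590/OD527 ratio.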

The test system of series [8] is NCI-H460. Briefly: Induction of ROS generation in human H460 cells at 1 to 25 uM incubated for 24 hrs by DHE staining based assay. In kind it is functional, cell-based. In a few lines:
as §3

Series [9] concerns A549. The experiment in a line: Induction of ROS generation in human A549 cells at 1 to 25 uM incubated for 24 hrs by DHE staining based assay. In kind it is functional, cell-based. In a few lines: as §3
Series [10] concerns the target T1, DNA topoisomerase 2-alpha. The experiment in a line: Inhibition of human topoisomerase-2 alpha assessed as reduction in enzyme-mediated kinetoplast DNA decatenation incubated for 30 mins by ethidium bromide staining based agarose gel electrophoresis method. A digest of the protocol: as §2
For series [11], the system named is HepG2. The experiment in a line: Induction of mitochondrial membrane depolarization in human HepG2 cells at 1 to 25 uM incubated for 24 hrs by JC1 staining based assay. It counts as functional, cell-based. In a few lines:
as §4

Series [12] deals with T2, DNA topoisomerase 1 (Homo sapiens) (UniProt P11387).
T2 sequence (whole entry): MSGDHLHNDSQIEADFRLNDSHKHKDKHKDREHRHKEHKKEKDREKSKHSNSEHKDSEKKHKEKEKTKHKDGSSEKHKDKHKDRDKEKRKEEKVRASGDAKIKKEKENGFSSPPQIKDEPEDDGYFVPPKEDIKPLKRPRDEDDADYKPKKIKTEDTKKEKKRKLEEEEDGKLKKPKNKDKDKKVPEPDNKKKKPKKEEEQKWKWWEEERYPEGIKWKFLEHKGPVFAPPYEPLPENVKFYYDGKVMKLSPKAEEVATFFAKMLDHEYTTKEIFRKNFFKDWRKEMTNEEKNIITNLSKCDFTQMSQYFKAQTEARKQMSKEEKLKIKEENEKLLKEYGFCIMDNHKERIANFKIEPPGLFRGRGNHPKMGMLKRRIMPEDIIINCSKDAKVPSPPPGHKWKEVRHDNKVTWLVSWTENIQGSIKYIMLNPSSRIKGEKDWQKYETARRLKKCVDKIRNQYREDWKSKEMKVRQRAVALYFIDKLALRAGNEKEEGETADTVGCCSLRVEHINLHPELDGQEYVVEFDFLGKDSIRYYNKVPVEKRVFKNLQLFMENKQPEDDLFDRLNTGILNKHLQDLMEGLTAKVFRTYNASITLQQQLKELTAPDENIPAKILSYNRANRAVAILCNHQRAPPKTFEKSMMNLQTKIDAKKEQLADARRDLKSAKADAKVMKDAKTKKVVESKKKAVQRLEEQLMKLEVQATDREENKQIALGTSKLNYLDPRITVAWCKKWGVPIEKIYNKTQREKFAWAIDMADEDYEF
The experiment in a line: Inhibition of human topoisomerase-1 assessed as reduction in enzyme-mediated DNA relaxation at 100 uM incubated for 30 mins by ethidium bromide staining based agarose gel electrophoresis method. In a few lines: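 Purified human Topo I was used with 250 ng supercoiled DNA. Buffer was Tris-HCl pH 7.9 with EDTA, NaCl, BSA, spermidine and glycerol. Compound was 100 µM in DMSO, with 30 min incubation at 37 °C. Reactions were stopped with SDS and proteinase K at 70 °C for 15 min. Products were run on 1% agarose in TAE.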

Series [13] has as its system A549. Briefly: Induction of mitochondrial membrane depolarization in human A549 cells at 1 to 25 uM incubated for 24 hrs by JC1 staining based assay. In kind it is functional, cell-based. In a few lines:
as §4

The source made the active and inactive calls. The calls are words filed in the database; no cut-off is given here.

For 9 compounds, IC50, Activity and inhibition results are on record in ChEMBL document CHEMBL3603828, “Imine/amide-imidazole conjugates derived from 5-amino-4-cyano-N1-substituted benzyl imidazole: Microwave-assisted synthesis and anticancer activity via selective topoisomerase-II-α inhibition” (Bioorg Med Chem, 2015).

T1 sequence (P11388 whole entry): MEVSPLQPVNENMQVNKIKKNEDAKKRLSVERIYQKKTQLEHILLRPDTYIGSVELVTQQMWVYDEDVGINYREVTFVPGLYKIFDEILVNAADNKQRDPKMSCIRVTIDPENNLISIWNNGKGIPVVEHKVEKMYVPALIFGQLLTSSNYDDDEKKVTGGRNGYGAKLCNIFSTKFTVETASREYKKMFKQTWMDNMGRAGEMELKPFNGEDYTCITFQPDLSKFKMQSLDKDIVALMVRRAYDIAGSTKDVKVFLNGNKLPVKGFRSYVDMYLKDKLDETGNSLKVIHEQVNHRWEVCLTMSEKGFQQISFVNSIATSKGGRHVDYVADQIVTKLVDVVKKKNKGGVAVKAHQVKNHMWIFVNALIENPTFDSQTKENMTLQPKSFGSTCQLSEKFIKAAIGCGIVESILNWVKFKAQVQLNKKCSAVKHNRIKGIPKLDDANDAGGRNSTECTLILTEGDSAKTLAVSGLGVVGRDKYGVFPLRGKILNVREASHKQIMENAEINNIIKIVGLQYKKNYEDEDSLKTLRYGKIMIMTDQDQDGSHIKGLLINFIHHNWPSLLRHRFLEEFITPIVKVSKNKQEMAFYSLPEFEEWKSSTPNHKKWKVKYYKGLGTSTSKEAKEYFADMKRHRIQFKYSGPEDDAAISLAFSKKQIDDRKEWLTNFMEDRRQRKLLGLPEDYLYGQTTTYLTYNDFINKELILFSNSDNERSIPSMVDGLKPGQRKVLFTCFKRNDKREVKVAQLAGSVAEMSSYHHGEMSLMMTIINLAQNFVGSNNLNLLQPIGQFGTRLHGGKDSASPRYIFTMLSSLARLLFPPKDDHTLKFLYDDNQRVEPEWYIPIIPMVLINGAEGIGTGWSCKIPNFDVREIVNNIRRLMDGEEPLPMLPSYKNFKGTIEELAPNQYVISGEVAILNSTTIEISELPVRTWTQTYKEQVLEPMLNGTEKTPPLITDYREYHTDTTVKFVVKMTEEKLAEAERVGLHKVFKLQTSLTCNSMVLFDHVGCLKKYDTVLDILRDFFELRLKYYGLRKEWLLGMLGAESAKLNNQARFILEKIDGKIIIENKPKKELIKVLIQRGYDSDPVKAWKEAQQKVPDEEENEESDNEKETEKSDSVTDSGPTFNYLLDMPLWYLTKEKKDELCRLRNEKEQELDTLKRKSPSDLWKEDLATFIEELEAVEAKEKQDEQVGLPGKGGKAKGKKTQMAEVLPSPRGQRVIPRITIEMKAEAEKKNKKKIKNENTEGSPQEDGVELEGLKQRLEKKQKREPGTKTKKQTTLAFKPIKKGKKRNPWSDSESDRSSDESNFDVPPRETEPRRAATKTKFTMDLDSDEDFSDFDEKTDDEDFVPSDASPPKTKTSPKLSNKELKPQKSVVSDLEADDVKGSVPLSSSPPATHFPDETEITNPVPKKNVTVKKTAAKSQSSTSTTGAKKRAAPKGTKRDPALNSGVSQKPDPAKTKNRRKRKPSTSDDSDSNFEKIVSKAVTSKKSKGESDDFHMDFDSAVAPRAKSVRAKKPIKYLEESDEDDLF

A word on the IC50: it is the concentration that inhibits the measured activity by half. Regarding `N#Cc1ncn(Cc2ccccc2Cl)c1/N=C/c1ccc(O)cc1`, the results for the IC50 in series [1], in [2] and in series [3] were 35.1 µM, above 40 µM and 38.2 µM, respectively. In addition, the Activity entry in series [4] is reported as “Non-toxic”.
As to `COc1ccc(/C=N/c2c(C#N)ncn2Cc2ccccc2Cl)cc1OC`, the IC50 in series [1] and in series [3] was above 50 µM throughout. Moreover, in series [4], the Activity result was “Non-toxic”.
`N#Cc1ncn(Cc2ccccc2Cl)c1/N=C/c1c[nH]c2ccccc12`: the inhibition result in series [5] is “Active”. The IC50 in series [1] is 10.9 µM; in series [2], 14.6 µM; in [3], 15 µM. Besides, the Activity entry in series [4] is listed as “Non-toxic”.
Consider `N#Cc1ncn(Cc2ccccc2Cl)c1/N=C/c1ccccc1[N+](=O)[O-]`, for which the IC50 in series [1] was 37 µM; in [3], 40 µM. The Activity entry in series [4] is on record as “Non-toxic”.
On to `N#Cc1ncn(Cc2ccccc2Cl)c1/N=C/c1ccc(Cl)cc1`, for which the IC50 came to 30.8 µM in series [1], 28.1 µM in series [2] and 31 µM in series [3]. Moreover, in [4], the Activity result is listed as “Non-toxic”.
As to `COc1cc([C@@H]2c3cc4c(cc3[C@@H](O[C@@H]3O[C@@H]5CO[C@@H](C)O[C@H]5[C@H](O)[C@H]3O)[C@H]3COC(=O)[C@H]23)OCO4)cc(OC)c1O` [ETOPOSIDE], the inhibition entry in [5] is “Active”. In addition, the IC50 in series [1] was 18.2 µM; in series [2], above 30 µM; in [3] it was 20.9 µM. Besides, the Activity entry in [4] is reported as “Non-toxic”.
Consider `COc1cc(/C=N/c2c(C#N)ncn2Cc2ccccc2Cl)ccc1O`, for which the IC50 in series [1] is 39 µM; in [3] it was above 40 µM. The Activity entry in [4] is on record as “Non-toxic”.
In the case of `COc1ccc(OC)c(/C=N/c2c(C#N)ncn2Cc2ccccc2Cl)c1`, the IC50 was 18 µM in [1], 28.3 µM in series [2] and 20 µM in series [3]. For the same compound, in series [4], the Activity entry was “Non-toxic”.
`N#Cc1ncn(Cc2ccccc2Cl)c1/N=C/c1cc(Cl)cc(Cl)c1O`: the Activity entry was “Dose-dependent effect” in [6], “Dose-dependent effect” in series [8], “Dose-dependent effect” in series [9] and “Non-toxic” in series [4]. Also, the inhibition entry in series [5] is “Active”. The IC50 turned out to be 7.5 µM in series [1], 11.2 µM in series [2], 34.9 µM in [10] and 12 µM in series [3]. For the same compound, the outcome in series [7], in series [11] and in series [13] was Active. Also, the inhibition entry in series [12] is “inactive”.
